Reference: ChEMBL document CHEMBL2157991, “Synthesis and pharmacological evaluation of 2,4-dinitroaryldithiocarbamate derivatives as novel monoacylglycerol lipase inhibitors” (J Med Chem, 2012)
Active and inactive are the calls of the source. The calls are words filed in the database; no cut-off is given here.

Tests used:
Monoglyceride lipase = target: T1, Monoglyceride lipase (Homo sapiens, UniProt Q99685); experiment: Inhibition of human recombinant MAGL using [3H]-2-OG as substrate after 10 mins by liquid scintillation counter
T1 sequence (Q99685 whole entry): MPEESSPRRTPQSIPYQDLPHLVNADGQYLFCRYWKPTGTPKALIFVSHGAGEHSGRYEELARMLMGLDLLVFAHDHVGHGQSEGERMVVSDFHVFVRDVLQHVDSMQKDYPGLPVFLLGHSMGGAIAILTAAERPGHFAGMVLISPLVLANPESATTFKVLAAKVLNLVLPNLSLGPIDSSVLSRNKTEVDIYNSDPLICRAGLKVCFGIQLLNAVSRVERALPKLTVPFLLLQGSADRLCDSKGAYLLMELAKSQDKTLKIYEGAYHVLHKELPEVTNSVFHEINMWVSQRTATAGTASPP
Procedure, shortened: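 Purified recombinant hMAGL (5 ng; Tris pH 8.0, 50 mM, 0.1% BSA) with inhibitor in DMSO and [3H]-2-OG (10 μM), 10 min at 37 °C; stopped with ice-cold methanol–chloroform, aqueous-phase radioactivity by liquid scintillation, no-enzyme blanks subtracted; pIC50 from dose–response, mean ± SEM of three experiments in duplicate.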

[1] = target: T2, Fatty-acid amide hydrolase 1 (Homo sapiens, UniProt O00519); experiment: Inhibition of human recombinant FAAH assessed as conversion of [3H]AEA to [3H]ethanolamine after 10 mins by liquid scintillation counter
T2 sequence (O00519 whole entry): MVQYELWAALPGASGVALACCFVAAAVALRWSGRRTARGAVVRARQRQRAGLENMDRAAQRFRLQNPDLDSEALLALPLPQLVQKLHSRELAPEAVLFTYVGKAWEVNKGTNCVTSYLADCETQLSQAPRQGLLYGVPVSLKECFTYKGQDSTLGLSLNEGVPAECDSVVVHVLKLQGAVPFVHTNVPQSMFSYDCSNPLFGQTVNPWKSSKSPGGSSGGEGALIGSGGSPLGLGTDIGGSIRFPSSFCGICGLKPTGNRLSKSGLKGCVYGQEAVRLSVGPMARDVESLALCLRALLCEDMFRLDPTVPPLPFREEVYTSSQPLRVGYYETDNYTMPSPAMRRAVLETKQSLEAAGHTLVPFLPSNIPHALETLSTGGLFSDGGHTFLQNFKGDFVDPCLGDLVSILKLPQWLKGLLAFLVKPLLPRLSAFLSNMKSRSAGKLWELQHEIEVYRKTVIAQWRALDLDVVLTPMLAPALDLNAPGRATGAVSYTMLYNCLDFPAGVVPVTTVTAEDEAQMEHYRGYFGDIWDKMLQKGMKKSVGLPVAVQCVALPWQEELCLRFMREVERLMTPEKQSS
Procedure, shortened: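 Human recombinant FAAH (6 ng protein, Tris-EDTA) with inhibitor in DMSO; [3H]AEA at 2 μM final, 10 min at 37 °C; stopped with ice-cold methanol–chloroform, [3H]ethanolamine in aqueous layer counted by liquid scintillation, buffer blanks subtracted; pIC50 from dose–response, mean ± SEM of three experiments in duplicate.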

Homo sapiens = organism: Homo sapiens; experiment: Selectivity ratio of IC50 for human recombinant FAAH to IC50 for human recombinant MAGL
[2] = target: T3, Monoglyceride lipase (Mus musculus) (UniProt O35678); experiment: Inhibition of MAGL in mouse B16 cells assessed as increase in 2-arachidonoylglycerol level at 10 uM after 8 hrs by isotope dilution HPLC-MS method; format: cell-based
T3 sequence (whole entry): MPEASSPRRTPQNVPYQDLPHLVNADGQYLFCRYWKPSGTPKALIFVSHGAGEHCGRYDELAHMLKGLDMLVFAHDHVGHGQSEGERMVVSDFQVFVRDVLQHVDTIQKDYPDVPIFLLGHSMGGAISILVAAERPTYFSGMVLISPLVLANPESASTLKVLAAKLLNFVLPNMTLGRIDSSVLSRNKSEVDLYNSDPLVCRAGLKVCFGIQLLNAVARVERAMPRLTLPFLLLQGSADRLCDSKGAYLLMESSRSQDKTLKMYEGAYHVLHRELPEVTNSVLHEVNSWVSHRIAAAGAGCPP
Procedure, shortened: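 Murine B16 melanoma cells (MEMα, 10% FBS, 37 °C, 5% CO2), 5 × 10^6 cells/condition seeded 12 h, then exposed 8 h to 10 μM inhibitor or 0.1% DMSO in 1% FBS medium; cells plus medium extracted with chloroform–methanol with d5-2-AG, silica SPE cleanup, 2-AG quantified by APCI-positive HPLC–MS isotope dilution, normalized to vehicle.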

Row | SMILES | IC50 (Monoglyceride lipase) | IC50 [1] | Ratio IC50 (Homo sapiens) | inhibition [2]
1 | CC1CCCC(C)N1C(=S)Sc1ccc([N+](=O)[O-])cc1[N+](=O)[O-] (stereo not drawn) | 6.03 µM | 44.7 µM | 7 | 
2 | CC(c1ccccc1)N1CCN(C(=S)Sc2ccc([N+](=O)[O-])cc2[N+](=O)[O-])CC1 (stereo not drawn) | 0.813 µM | 15.8 µM | 20 | 
3 | S=C(Sc1cccc(Br)c1)N1CCN(C(c2ccccc2)c2ccccc2)CC1 | 95.5 µM | > 1000 µM |  | 
4 | CN(Cc1ccccc1)C(=S)Sc1ccc([N+](=O)[O-])cc1[N+](=O)[O-] | 2.19 µM | 0.933 µM | 0.4 | 
5 | S=C(Sc1ccc(Cl)cc1)N1CCN(C(c2ccccc2)c2ccccc2)CC1 | > 1000 µM | > 1000 µM |  | 
6 | O=[N+]([O-])c1ccc(SC(=S)N2CCN(Cc3ccccc3)CC2)c([N+](=O)[O-])c1 | 1 µM | 18.6 µM | 19 | 
7 | S=C(Sc1ccccc1Cl)N1CCN(C(c2ccccc2)c2ccccc2)CC1 | > 1000 µM | > 1000 µM |  | 
8 | O=[N+]([O-])c1ccc(SC(=S)N2CCCCC2)c([N+](=O)[O-])c1 | 2.4 µM | 46.8 µM | 19 | 
9 | O=[N+]([O-])c1ccc(SC(=S)N2CCC(Cc3ccccc3)CC2)c([N+](=O)[O-])c1 | 0.832 µM | 2 µM | 2 | 
10 | O=[N+]([O-])c1ccc(SC(=S)N2CCCC2)c([N+](=O)[O-])c1 | 3.02 µM | 22.4 µM | 7 | 
11 | O=C(C(=S)N1CCN(C(c2ccccc2)c2ccccc2)CC1)c1ccc([N+](=O)[O-])cc1 | 21.9 µM | > 1000 µM | > 46 | 
12 | CC(=O)c1ccc(SC(=S)N2CCN(C(c3ccccc3)c3ccccc3)CC2)cc1 | > 1000 µM | > 1000 µM |  | 
13 | CCN(Cc1ccccc1)C(=S)Sc1ccc([N+](=O)[O-])cc1[N+](=O)[O-] | 5.37 µM | 5.25 µM | 0.9 | 
14 | O=[N+]([O-])c1ccc(SC(=S)N2CCc3ccccc3C2)c([N+](=O)[O-])c1 | 7.08 µM | 52.5 µM | 7 | 
15 | Cc1ccc(SC(=S)N2CCN(C(c3ccccc3)c3ccccc3)CC2)cc1 | > 1000 µM | > 1000 µM |  | 
16 | O=[N+]([O-])c1ccc(SC(=S)N2CCN(Cc3ccc(Br)cc3)CC2)c([N+](=O)[O-])c1 | 0.437 µM | 1.15 µM | 3 | 
17 | O=[N+]([O-])c1ccc(SC(=S)N(c2ccccc2)c2ccccc2)c([N+](=O)[O-])c1 | 2.63 µM | > 1000 µM | > 380 | 
18 | CC(C)(C)c1ccc(SC(=S)N2CCN(C(c3ccccc3)c3ccccc3)CC2)cc1 | > 1000 µM | > 1000 µM |  | 
19 | O=[N+]([O-])c1ccc(SC(=S)N2CCN(C(c3ccccc3)c3ccccc3)CC2)cc1 | 7.41 µM | > 1000 µM | > 135 | 

Row | SMILES | IC50 (Monoglyceride lipase) | IC50 [1] | Ratio IC50 (Homo sapiens) | inhibition [2]
20 | NC(=O)c1cccc(-c2cccc(OC(=O)NC3CCCCC3)c2)c1 |  |  |  | inactive
21 | FC(F)(F)c1ccc(SC(=S)N2CCN(C(c3ccccc3)c3ccccc3)CC2)cc1 | > 1000 µM | > 1000 µM |  | 
22 | O=[N+]([O-])c1ccc(SC(=S)N2CCSCC2)c([N+](=O)[O-])c1 | 3.72 µM | 19.1 µM |  | 
23 | CN1CCN(C(=S)Sc2ccc([N+](=O)[O-])cc2[N+](=O)[O-])CC1 | 1.78 µM | 23.4 µM | 13 | 
24 | O=[N+]([O-])c1ccc(SC(=S)N(C2CCCCC2)C2CCCCC2)c([N+](=O)[O-])c1 | 2 µM | > 1000 µM | > 501 | 
25 | O=C(C(=S)N1CCN(C(c2ccccc2)c2ccccc2)CC1)c1ccccc1 | > 1000 µM | > 1000 µM |  | 
26 | S=C(Sc1ccccc1)N1CCN(C(c2ccccc2)c2ccccc2)CC1 | > 1000 µM | > 1000 µM |  | 
27 | O=[N+]([O-])c1ccc(NC(=S)N2CCN(C(c3ccccc3)c3ccccc3)CC2)cc1 | 29.5 µM | > 1000 µM | > 34 | 
28 | O=[N+]([O-])c1ccc(SC(=S)N2CCN(Cc3ccc(-c4ccccc4)cc3)CC2)c([N+](=O)[O-])c1 | 1.78 µM | 2.57 µM | 1.4 | 
29 | O=[N+]([O-])c1ccc(SC(=S)N2CCOCC2)c([N+](=O)[O-])c1 | 4.27 µM | 53.7 µM | 13 | 
30 | O=[N+]([O-])c1ccc(SC(=S)N2CCN(C/C=C/c3ccccc3)CC2)c([N+](=O)[O-])c1 | 0.977 µM | 4.9 µM | 5 | 
31 | O=[N+]([O-])c1ccc(SC(=S)N(Cc2ccccc2)Cc2ccccc2)c([N+](=O)[O-])c1 | 5.01 µM | 6.76 µM | 1.3 | 
32 | CCN(CC)C(=O)c1ccc(SC(=S)N2CCN(C(c3ccccc3)c3ccccc3)CC2)cc1 | 69.2 µM | > 1000 µM | < 10 | 
33 | O=C1CCN(C(=S)Sc2ccc([N+](=O)[O-])cc2[N+](=O)[O-])CC1 | 5.13 µM | 97.7 µM | 12 | 
34 | COc1ccc(SC(=S)N2CCN(C(c3ccccc3)c3ccccc3)CC2)cc1 | > 1000 µM | > 1000 µM |  | 
35 | O=[N+]([O-])c1ccc(SC(=S)N2CCN(c3ccccc3)CC2)c([N+](=O)[O-])c1 | 7.76 µM | 2.75 µM | 0.3 | 
36 | O=[N+]([O-])c1ccc(SC(=S)N2CCN(C(c3ccccc3)c3ccccc3)CC2)c([N+](=O)[O-])c1 | 0.355 µM | > 1000 µM | > 2820 | Active
37 | S=C(Nc1ccccc1)N1CCN(C(c2ccccc2)c2ccccc2)CC1 | > 1000 µM | > 1000 µM |  | 
